One compound from ChEMBL document CHEMBL5360562 (Eur J Med Chem, 2023) can be followed below.

The structures appear in SMILES notation. Where only a bound is given, the exact number is not on record here.

The subject of data set [1] is Acinetobacter baumannii. Description: Potentiation of erythromycin antibacterial activity against Acinetobacter baumannii AB5075 assessed as erythromycin MIC at 2.5 uM incubated for 16 hrs by broth microdilution method. In kind it is functional.
Data set [2] concerns Acinetobacter baumannii. Description: Potentiation of Clarithromycin antibacterial activity against Acinetobacter baumannii AB5075 assessed as clarithromycin MIC at 1.5 uM incubated for 16 hrs by broth microdilution method. In kind it is functional. In outline:
(§1)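 Checkerboard-style potentiation by broth microdilution. 6 h day cultures in CAMHB diluted to 5×10^5 CFU/mL. Adjuvant added from 10 mM DMSO stock at fixed concentration throughout. […] Controls: antibiotic alone, adjuvant alone, media only. Incubated stationary at 37 °C for 16 h. MIC is lowest concentration with no visible growth; fold reduction taken against the antibiotic-alone lane.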

Data set [3] can be described thus: Stability of compound in human plasma assessed as parent compound remaining measured at 4 hrs. In kind it is ADME, cell-free. In outline: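 Compound at 20 μM final in human plasma (from 10 mM DMSO stock), 37 °C; aliquots at 0, 30, 60, 120, 240 min quenched in internal standard in 1:1 ACN/MeOH, centrifuged, supernatant analysed by UPLC-MRM. Peak-area ratio to internal standard expressed as % parent remaining relative to 0 min; half-life calculated.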

Data set [4] has as its system Acinetobacter baumannii. In words: Potentiation of Clarithromycin antibacterial activity against Acinetobacter baumannii AB967 assessed as clarithromycin MIC at 10 uM incubated for 16 hrs by broth microdilution method. It is filed as functional.
Data set [5] has as its system Acinetobacter baumannii. In words: Potentiation of Clarithromycin antibacterial activity against Acinetobacter baumannii AB5674 assessed as clarithromycin MIC at 10 uM incubated for 16 hrs by broth microdilution method. In kind it is functional.
A further data set relates to Pseudomonas aeruginosa. Description: Potentiation of Clarithromycin antibacterial activity against Pseudomonas aeruginosa PAO1 assessed as clarithromycin MIC at 20 uM incubated for 16 hrs by broth microdilution method. In kind it is functional. In outline:
as §1

Data set [6] can be described thus: Metabolic stability in human liver microsomes assessed as parent compound remaining in presence of NADPH measured at 1 hr by UV-UPLC analysis. It is filed as ADME, Microsome.
In data set [7] the test system is Escherichia coli. Description: Potentiation of Clarithromycin antibacterial activity against Escherichia coli ATCC 25922 assessed as clarithromycin MIC at 3.75 uM incubated for 16 hrs by broth microdilution method. It is filed as functional.
In data set [8] the test system is Acinetobacter baumannii. Description: Potentiation of Azithromycin antibacterial activity against Acinetobacter baumannii AB5075 assessed as azithromycin MIC at 2.5 uM incubated for 16 hrs by broth microdilution method. It is filed as functional.
Data set [9] concerns Escherichia coli. Description: Potentiation of Clarithromycin antibacterial activity against Escherichia coli ATCC 25922 assessed as clarithromycin MIC at 2.5 uM incubated for 16 hrs by broth microdilution method. It is filed as functional. An outline of the steps:
as §1

Data set [10] deals with Acinetobacter baumannii. Description: Potentiation of Clarithromycin antibacterial activity against Acinetobacter baumannii AB5075 assessed as clarithromycin MIC at 2.5 uM incubated for 16 hrs by broth microdilution method. It is filed as functional.
The subject of data set [11] is Acinetobacter baumannii. In words: Antibacterial activity against Acinetobacter baumannii AB5075 assessed as reduction in bacterial growth incubated for 16 hrs by broth microdilution method. It is filed as functional.
In data set [12] the test system is Acinetobacter baumannii. Description: Potentiation of Clarithromycin antibacterial activity against Acinetobacter baumannii AB3785 assessed as clarithromycin MIC at 10 uM incubated for 16 hrs by broth microdilution method. In kind it is functional.
The test system of data set [13] is Acinetobacter baumannii. In words: Potentiation of erythromycin antibacterial activity against Acinetobacter baumannii AB5075 assessed as erythromycin MIC at 30 uM incubated for 16 hrs by broth microdilution method. In kind it is functional.
In data set [14] the test system is Acinetobacter baumannii. Description: Potentiation of rifampicin antibacterial activity against Acinetobacter baumannii AB5075 assessed as rifampicin MIC at 10 uM incubated for 16 hrs by broth microdilution method. It is filed as functional.
The test system of data set [15] is Acinetobacter baumannii. Description: Potentiation of erythromycin antibacterial activity against Acinetobacter baumannii AB5075 assessed as erythromycin MIC at 7.5 uM incubated for 16 hrs by broth microdilution method. In kind it is functional.
The next data set relates to Klebsiella pneumoniae. In words: Antibacterial activity against Klebsiella pneumoniae ATCC BAA-2146 assessed as inhibition of bacterial growth incubated for 16 hrs by broth microdilution method. In kind it is functional. In outline:
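Standalone MIC by broth microdilution. 6 h day cultures in cation-adjusted Mueller-Hinton broth (CAMHB) diluted to 5×10^5 CFU/mL. Compound added from 10 mM DMSO stock to 200 μM (highest concentration), then twofold serial dilution. Incubated stationary at 37 °C for 16 h.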

Data set [16] concerns Acinetobacter baumannii. Description: Potentiation of Clarithromycin antibacterial activity against Acinetobacter baumannii AB5075 assessed as fold reduction in clarithromycin MIC at 30 uM incubated for 16 hrs by broth microdilution method. It is filed as functional. In outline: as §1

For `Cl.Cl.Nc1nc(-c2ccc(NC(=O)Nc3cccc(-c4c[nH]c(N)n4)c3F)cc2F)c[nH]1`, the MIC with Acinetobacter baumannii [1] is 32 µg/mL; in the data set with Acinetobacter baumannii [2], 2 µg/mL; in the data set with Acinetobacter baumannii [4] it was not above 0.062 µg/mL; in the data set on Acinetobacter baumannii [5], not above 0.062 µg/mL; in the data set on Pseudomonas aeruginosa, 16 µg/mL; in the data set on Escherichia coli [7], 0.125 µg/mL. Further, the MIC is 32 µg/mL in the data set on Acinetobacter baumannii [8]; 32 µg/mL in the data set with Escherichia coli [9]; 0.125 µg/mL with Acinetobacter baumannii [10]; more than 200 µM in the data set on Acinetobacter baumannii [11]; not above 0.062 µg/mL with Acinetobacter baumannii [12]; not above 0.062 µg/mL in the data set with Acinetobacter baumannii [13]. In addition, the MIC is 0.007 µg/mL in the data set with Acinetobacter baumannii [14], 0.25 µg/mL in the data set with Acinetobacter baumannii [15] and more than 200 µM in the data set with Klebsiella pneumoniae. Further, the Stability turned out to be 76% in [3] and 87% in data set [6]. Besides, the “fold change (FC)” value in the data set with Acinetobacter baumannii [16] is on record as “>=512”.
